CHRM5 agonist – agonists of human muscarinic M5 receptor (CHRM5); CHO-K1 hM5 cells, Fluo-8 calcium fluorescence; 0% DMSO wells, 100% maximal acetylcholine response; activation, % at 3 µM; AID 624037; 0.19% of 360,000 active; P08912;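 active = activation above the run's mean over test compounds plus 3 SD, cut at about 23% in these data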;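 note: signal is peak over basal fluorescence ratio across the kinetic read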
CHRM4 antagonist – antagonists of human muscarinic M4 receptor (CHRM4); inhibition, % at 3 µM; 0.73% of 360,000 active; CHO-hM4 cells, ACh EC80, Fluo-8 calcium fluorescence;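 active = inhibition above its plate's cutoff, the mean inhibition of sample wells plus 3 SD, cut at about 27% in these data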
Target sequence (P08173 whole entry, looked up): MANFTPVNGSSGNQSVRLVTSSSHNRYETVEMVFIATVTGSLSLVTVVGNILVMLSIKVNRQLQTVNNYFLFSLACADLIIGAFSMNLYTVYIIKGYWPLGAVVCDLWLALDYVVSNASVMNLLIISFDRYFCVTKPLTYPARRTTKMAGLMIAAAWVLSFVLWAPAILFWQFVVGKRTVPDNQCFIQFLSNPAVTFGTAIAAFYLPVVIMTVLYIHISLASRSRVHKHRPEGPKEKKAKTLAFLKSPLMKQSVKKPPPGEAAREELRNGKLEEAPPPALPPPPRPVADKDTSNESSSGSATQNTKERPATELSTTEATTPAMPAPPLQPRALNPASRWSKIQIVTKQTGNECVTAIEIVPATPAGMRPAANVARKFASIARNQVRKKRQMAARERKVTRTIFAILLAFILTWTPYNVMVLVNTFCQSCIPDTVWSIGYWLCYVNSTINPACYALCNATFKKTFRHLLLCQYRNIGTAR
M5 antag – blocks acetylcholine activation of human M5 receptor | P08912 | CHO-hM5 cells, Fluo-8 calcium fluorescence, ACh EC80 | inhibition, % at 3 µM | 0.59% of 360,000 active | AID 624040;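 active = inhibition above a per-plate cutoff, the mean of that plate's test compounds plus 3 SD, cut at about 27% in these data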
M5 PAM – positive allosteric modulators of human muscarinic M5 receptor; activation, % at 3 µM; CHO-K1 hM5, Fluo-8 calcium, ACh EC20 PAM; 0% = ACh EC20, 100% = ACh EC100; 0.3% of 360,000 active;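 active = activation above the run cutoff, the mean activation of all test compounds plus 3 SD, cut at about 18% in these data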
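Assay system: CHO-K1 hM5 cells / Incubation: Fluo-8 loading 80 min at 37 °C plus 30 min room temperature / Technique: Fluo-8 calcium dye fluorescence, kinetic read / Repeats: single replicate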
M4 ag – CHRM4 agonism in calcium assay. P08173. CHO-K1 hM4/Gqi5, Fluo-8 calcium fluorescence; vehicle 0%, full acetylcholine response 100%. activation, % at 3 µM. 0.14% of 360,000 active;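 active = activation above the run mean over all test wells plus 3 SD, cut at about 32% in these data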;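 note: peak over basal fluorescence ratio per well then scaled between controls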
CHRM4 PAM – potentiates acetylcholine response at human M4 receptor. activation, % at 3 µM. CHO-K1 hM4/Gqi5, Fluo-8 calcium fluorescence, ACh EC20; 0% = ACh EC20, 100% = maximal ACh. 0.4% of 360,000 active. P08173. AID 624126;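 active = activation above its plate's cutoff, the mean activation of sample wells plus 3 SD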
Each line names hits and unclear results; the compound was inactive in the other large screens. Hits are enriched below; roughly 1.8% of the tested compounds scored in any of these assays.

Cc1cc(C)c2c(=O)n(CC(=O)Nc3cccc(Cl)c3C)sc2n1	CHRM5 agonist 27.5, CHRM4 antagonist 69.6, M4 ag 66.6
CC(C)CCN(C(=O)CCCSc1nc2ccccc2[nH]1)c1c(N)n(Cc2ccccc2)c(=O)[nH]c1=O	none
OC(C#CCN1CCCC1)(c1ccccc1)c1cccc(F)c1 (centres undefined)	CHRM4 antagonist 94, M5 antag 98
S=C1N(c2ccccc2)C(c2ccc(Br)cc2)N2CCCN12 (centres undefined)	CHRM4 antagonist 79, M5 antag 38
O=C(CN1CCCCC1)Nc1ccccc1-c1ccccc1	CHRM4 antagonist 68.2, M5 antag 45.4
COC(=O)c1ccc(N)cc1O	M5 PAM 22
Cc1ccc(NS(=O)(=O)c2ccc(C(=O)NCc3ccccn3)cc2)cc1	none
CC(O)(C#CCN1CCCC1)c1ccccc1 (centres undefined)	none
O=C(Nc1ccc(Cl)cc1)N1CCC(c2nc(-c3ccc(F)cc3)no2)CC1	M5 antag 47
CN1CC(=O)N(CC(=O)NCc2ccc(F)cc2)c2ccccc2C1=O	none
COc1ccc(OCC(=O)Nc2ccc3nc(C)sc3c2)cc1	none
O=c1c2ccccc2nc2n1CCN2Cc1ccc(Cl)cc1	M5 antag 28.8
OC(CCN1CCCC1)(c1ccccc1)C1CCCCC1 (centres undefined)	CHRM4 antagonist 98.6, M5 antag 98.8
FC(F)(F)c1cccc(NC(=S)NC(c2ccccc2)c2ccccc2)c1	M5 antag 27.3
COc1ccc(CC(=O)NC(=S)Nc2cccc(C)c2)cc1	CHRM5 agonist 29.6
C=CC[n+]1ccc(/C=C2\C=Cc3cc(C)ccc3N2CC)c2ccccc21	M5 antag 35
CC[N+](CC)=N/N=C1\C=CC[N+]([O-])=C1	none
CCc1nc2ccc(C(=O)Nc3cccc(OCC(=O)N(C)C)c3)cn2c1N(C)Cc1ccc(OC)cc1	none
O=C(Cn1ccc2ccccc2c1=O)NCC(=O)N1CCN(c2ccccc2F)CC1	none
O=C(CCC1CCN(Cc2ccccc2O)CC1)NC1CC1	M5 PAM 21
O=C(NC(=S)Nc1ccccc1N1CCCCC1)c1ccccc1	M5 PAM 18.7, CHRM4 PAM 18.2
O=C(OCc1cn([C@H]2CN(CC3CCCCC3)[C@@H](c3ccccc3)C[C@@H]2O)nn1)c1ccccc1	none
C[N+]1(CC(=O)OC2CCCCCCCCCCC2)CCCC1	CHRM4 antagonist 35.4
COc1ccc(CC2(CO)CCN(C(C)Cc3ccc(Cl)cc3)CC2)cc1 (centres undefined)	none
CCCOc1ccc(CSc2nc3ccccc3[nH]2)cc1	M5 antag 42
O=C(OCc1ccccc1)N(CCCCN(CCCNCc1ccccc1)C(=O)OCc1ccccc1)CCCNCc1ccccc1	CHRM4 antagonist 65
COc1ccc(C(=O)N/N=C/c2ccc(OC)c(COc3c(F)c(F)cc(F)c3F)c2)cc1	none
CC(=O)c1cc2c(cc1NS(=O)(=O)c1cccc(C(=O)O)c1)OCO2	none
COc1cccc(OCC(=O)NNC(=O)C(=O)Nc2cccc(C)c2)c1	none
CCOC(=O)c1ccc(S(=O)(=O)N2CCC(C(=O)O)CC2)cc1	none
CC1Sc2ccc(S(=O)(=O)N3CCC(C(=O)Nc4ccc(Cl)cc4)CC3)cc2NC1=O (centres undefined)	CHRM4 antagonist 30, M5 antag 33
CN1CCN(CC#CCC(O)(c2ccccc2)c2ccccc2)CC1	none
N/C(=N\OC(=O)Nc1cccc(C(F)(F)F)c1)c1ccno1	M5 antag 27
O=c1c2ccccc2nc2n1CCCCC2	none
Cc1cc(C)nc(NN2C(=O)/C(=C/c3ccccc3)SC2=S)n1	none
CCN(c1ccccc1)S(=O)(=O)c1ccc(NC(=O)c2nc(S(C)(=O)=O)ncc2Cl)cc1	CHRM4 antagonist 75, M5 antag 29, M4 ag 36
CSCCNC(=O)C1(C)CCN1C(=O)c1cc(C)n(C)n1 (centres undefined)	none
CN(C)c1ccc(/C=C/c2ccc3c4ccccc4ccc3[n+]2-c2ccccc2)cc1	CHRM4 antagonist 40.3, M5 antag 43.2
O=C(O)C1CCC(CNS(=O)(=O)c2ccccc2)CC1 (centres undefined)	none
COc1ccc(CN2CCN(Cc3cccc(Oc4ccccc4)c3)CC2)c(OC)c1OC	M5 antag 35
CCC(Oc1nc2ccccc2nc1-c1ccccc1NC(C)=O)C(=O)c1ccccc1 (centres undefined)	CHRM4 PAM 33.1
CN(C)Cc1cc(C(C)(C)c2ccccc2)ccc1O	M5 antag 29.3
Cc1csc(=O)n1CC(=O)OCc1nnc(-c2ccc([N+](=O)[O-])cc2)o1	CHRM4 PAM 23
O=C(CN1CCCC1)NC(=O)NC1CCCC1	none
O=C(COC(=O)Cc1ccc(Cl)c(Cl)c1)NCCc1ccccc1	none
O=C(O)c1ccc(Br)cn1	CHRM4 PAM 20.5
COc1ccc(OC)c(NC(=O)C2(C)CCN2C(=O)C2(c3ccc(Cl)cc3)CCC2)c1 (centres undefined)	none
c1cncc(CNc2ncnc3sccc23)c1	none
O=C(COC(=O)c1ccccc1NS(=O)(=O)c1ccc(Cl)cc1)NCc1ccccc1	CHRM4 PAM 21.3
O=c1[nH]nnc2c1ncn2C1OC(CO)C(O)C1O (centres undefined)	none
OC(CC#CCN1CCOCC1)(c1ccccc1)c1ccccc1	none
CC(=O)/C(C(=N)N1CCN(C(c2ccccc2)c2ccccc2)CC1)=C(\C)O	CHRM4 antagonist 91, M5 antag 83
Cc1ccc(C(=O)N2CCN(c3ccccn3)CC2)cc1C	CHRM4 PAM 15
Cn1ncc(Cl)c1C(=O)N1CCN(c2ncccn2)CC1	none
COc1cccc(-c2ccccc2C2=CC(=O)CC(C)(C)C2=O)c1	none
O=S(=O)(c1ccc(F)cc1)N1CC2CCCN2c2ccc(C(F)(F)F)cc21 (centres undefined)	CHRM4 antagonist 39
O=C(C[n+]1cc(-c2ccc(Cl)cc2)n2c1CCC2)Nc1nc(-c2ccccc2)cs1	none

Screens: PubChem BioAssay, The Scripps Research Institute Molecular Screening Center
